These results are taken from ChEMBL document CHEMBL1136635, “Modification of the N-terminus of peptidomimetic protein tyrosine phosphatase 1B (PTP1B) inhibitors: identification of analogues with cellular activity” (Bioorg Med Chem Lett, 2003).

In test [1] the target is T1, Tyrosine-protein phosphatase non-receptor type 1 (Homo sapiens) (UniProt P18031).
T1 sequence (whole entry): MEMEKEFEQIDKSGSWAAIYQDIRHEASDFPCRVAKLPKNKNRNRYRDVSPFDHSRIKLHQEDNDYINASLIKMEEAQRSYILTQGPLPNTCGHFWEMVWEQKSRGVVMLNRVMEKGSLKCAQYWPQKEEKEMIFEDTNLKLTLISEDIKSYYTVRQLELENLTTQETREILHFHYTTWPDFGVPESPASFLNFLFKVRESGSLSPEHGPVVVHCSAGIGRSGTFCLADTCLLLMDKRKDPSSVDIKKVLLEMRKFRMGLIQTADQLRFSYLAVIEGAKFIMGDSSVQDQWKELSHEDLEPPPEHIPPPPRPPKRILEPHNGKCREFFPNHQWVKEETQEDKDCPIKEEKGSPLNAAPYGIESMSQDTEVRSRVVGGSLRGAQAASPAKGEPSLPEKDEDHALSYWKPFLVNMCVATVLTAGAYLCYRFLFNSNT
Put plainly: Inhibitory activity against human protein tyrosine phosphatase 1B (PTP1B) at a concentration of 100 uM. In outline: (§1)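 Purified recombinant human enzyme constructs; PTP1B is a C-terminally truncated soluble form, tested alongside LAR and SHP-2. Activity is read as the initial rate of p-nitrophenyl phosphate (pNPP) hydrolysis and reported as percent inhibition. PTP1B is tested at 100, 10 and 1 µM, or 10 and 1 µM in the salicylate series; LAR and SHP-2 at 100 µM.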

Test [2] addresses T1, Tyrosine-protein phosphatase non-receptor type 1 (Homo sapiens). The test is described as follows: Inhibitory activity against human protein tyrosine phosphatase 1B (PTP1B) at a concentration of 10 uM. Summed up:
as §1

A short description of test [3]: Uptake of 2-DOG (2-deoxyglucose) into L6 myocytes in the presence of half-maximal concentration of insulin at 100 uM. In kind it is functional, Rattus norvegicus. Summed up:
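L6 myotubes are exposed to compound at 100 µM with 10 nM insulin, a dose eliciting about 50% of maximal uptake. The initial rate of 2-[3H]deoxyglucose uptake is measured, with L-[14C]glucose marking extracellular space, and normalized to recovered lysate protein. Net insulin-dependent transport with inhibitor is expressed as a percent of that without inhibitor.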

Test [4] addresses Receptor-type tyrosine-protein phosphatase F (Homo sapiens) (UniProt P10586). The test is described as follows: Inhibitory activity against phosphatase (LAR) at a concentration of 100 uM. In outline:
as §1

Test [5] concerns the target T2, Tyrosine-protein phosphatase non-receptor type 11 (Homo sapiens) (UniProt Q06124).
T2 sequence (whole entry): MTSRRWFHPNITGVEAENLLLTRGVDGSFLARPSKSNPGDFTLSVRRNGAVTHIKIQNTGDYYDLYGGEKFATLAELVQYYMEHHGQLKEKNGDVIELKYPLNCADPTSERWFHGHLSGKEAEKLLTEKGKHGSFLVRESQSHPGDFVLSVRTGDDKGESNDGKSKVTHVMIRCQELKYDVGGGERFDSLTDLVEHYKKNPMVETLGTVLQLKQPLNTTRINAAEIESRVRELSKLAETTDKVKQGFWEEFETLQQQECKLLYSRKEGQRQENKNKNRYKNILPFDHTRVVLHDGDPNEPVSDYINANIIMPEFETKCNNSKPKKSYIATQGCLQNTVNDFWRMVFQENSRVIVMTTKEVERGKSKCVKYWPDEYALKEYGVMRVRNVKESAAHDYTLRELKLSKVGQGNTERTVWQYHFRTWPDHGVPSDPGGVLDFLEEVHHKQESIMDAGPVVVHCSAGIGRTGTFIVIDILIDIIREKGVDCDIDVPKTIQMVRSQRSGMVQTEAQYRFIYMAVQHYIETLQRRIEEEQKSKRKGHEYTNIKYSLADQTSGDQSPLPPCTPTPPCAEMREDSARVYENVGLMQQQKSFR
Put plainly: Inhibition of recombinant human phosphatase (SHP-2) at a concentration of 100 uM. Summed up: as §1

Test [6] addresses T1, Tyrosine-protein phosphatase non-receptor type 1 (Homo sapiens). Put plainly: Inhibitory activity against human protein tyrosine phosphatase 1B (PTP1B) at a concentration of 1 uM. In outline: as §1

In general, inhibition refers to the change of the read-out against control, counted positive when it falls.

Sequence of Receptor-type tyrosine-protein phosphatase F (Homo sapiens) (P10586 whole entry): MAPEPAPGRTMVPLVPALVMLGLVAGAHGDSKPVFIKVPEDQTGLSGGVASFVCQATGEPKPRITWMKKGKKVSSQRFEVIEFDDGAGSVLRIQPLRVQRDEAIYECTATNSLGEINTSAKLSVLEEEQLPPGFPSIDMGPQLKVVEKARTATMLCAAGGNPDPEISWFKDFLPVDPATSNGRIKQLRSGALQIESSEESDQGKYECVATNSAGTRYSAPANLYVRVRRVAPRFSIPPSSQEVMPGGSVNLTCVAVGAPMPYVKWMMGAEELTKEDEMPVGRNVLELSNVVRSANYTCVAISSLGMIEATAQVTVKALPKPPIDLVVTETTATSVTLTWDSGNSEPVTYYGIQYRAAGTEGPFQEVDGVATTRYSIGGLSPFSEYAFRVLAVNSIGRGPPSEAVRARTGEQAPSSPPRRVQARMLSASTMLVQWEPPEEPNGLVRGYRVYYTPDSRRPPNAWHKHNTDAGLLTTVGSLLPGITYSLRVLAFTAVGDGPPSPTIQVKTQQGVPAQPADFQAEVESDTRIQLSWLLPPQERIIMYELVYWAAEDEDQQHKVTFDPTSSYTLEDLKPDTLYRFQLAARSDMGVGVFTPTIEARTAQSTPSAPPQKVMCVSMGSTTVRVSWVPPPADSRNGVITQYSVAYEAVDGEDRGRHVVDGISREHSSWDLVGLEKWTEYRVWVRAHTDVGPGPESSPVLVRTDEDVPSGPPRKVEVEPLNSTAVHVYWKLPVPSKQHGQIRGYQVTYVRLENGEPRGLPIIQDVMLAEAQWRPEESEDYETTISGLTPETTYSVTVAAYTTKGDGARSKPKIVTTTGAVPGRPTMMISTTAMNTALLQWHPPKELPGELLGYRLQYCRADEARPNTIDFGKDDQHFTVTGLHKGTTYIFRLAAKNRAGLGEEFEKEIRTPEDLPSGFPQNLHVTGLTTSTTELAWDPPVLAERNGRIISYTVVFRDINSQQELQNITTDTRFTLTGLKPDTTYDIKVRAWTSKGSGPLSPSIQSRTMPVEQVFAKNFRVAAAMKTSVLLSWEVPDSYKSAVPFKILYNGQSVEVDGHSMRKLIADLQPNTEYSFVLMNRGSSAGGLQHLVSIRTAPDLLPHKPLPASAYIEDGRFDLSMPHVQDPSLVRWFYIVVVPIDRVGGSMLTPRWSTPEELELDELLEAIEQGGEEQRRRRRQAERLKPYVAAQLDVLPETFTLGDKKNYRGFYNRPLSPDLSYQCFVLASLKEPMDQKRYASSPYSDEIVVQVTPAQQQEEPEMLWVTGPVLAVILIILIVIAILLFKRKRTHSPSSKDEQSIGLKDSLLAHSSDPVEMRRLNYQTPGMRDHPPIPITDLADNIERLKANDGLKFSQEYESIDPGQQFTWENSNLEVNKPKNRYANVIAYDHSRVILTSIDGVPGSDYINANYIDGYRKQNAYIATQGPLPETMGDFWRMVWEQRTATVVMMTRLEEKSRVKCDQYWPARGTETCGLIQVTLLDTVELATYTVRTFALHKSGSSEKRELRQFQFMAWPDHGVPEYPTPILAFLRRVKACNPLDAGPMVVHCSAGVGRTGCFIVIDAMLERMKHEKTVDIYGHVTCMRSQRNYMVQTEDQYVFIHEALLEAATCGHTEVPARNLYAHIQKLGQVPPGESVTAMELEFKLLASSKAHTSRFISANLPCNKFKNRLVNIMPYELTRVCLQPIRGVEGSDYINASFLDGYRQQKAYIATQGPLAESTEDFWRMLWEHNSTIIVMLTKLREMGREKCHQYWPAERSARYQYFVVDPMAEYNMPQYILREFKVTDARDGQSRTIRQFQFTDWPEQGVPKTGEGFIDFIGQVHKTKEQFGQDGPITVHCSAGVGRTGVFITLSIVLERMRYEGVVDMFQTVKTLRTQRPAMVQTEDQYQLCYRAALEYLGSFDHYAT

On to `CCCCCNC(=O)[C@H](Cc1ccc(OC(C(=O)O)C(=O)O)cc1)NC(=O)[C@H](Cc1cccc2ccccc12)NC(=O)OC(C)(C)C`, for which the inhibition in test [1] amounted to 86%; in test [2], 33%; in test [4], 34%; in test [5], 8%; in test [6], 3%. Besides, the “Control Uptake” value in test [3] is reported as 84%.

With `CCCCCNC(=O)[C@H](Cc1ccc(OCC(=O)O)c(C(=O)O)c1)NC(=O)[C@H](Cc1ccccn1)NC(=O)OC(C)(C)C`, the inhibition in test [2] stood at 50%; in test [4], 2%; in test [5], 1%; in test [6], 10%. In test [3], the “Control Uptake” value amounted to 106%.

Regarding `CCCCCNC(=O)[C@H](Cc1ccc(OCC(=O)O)c(C(=O)O)c1)NC(=O)[C@H](CCOCOC)NC(=O)OC(C)(C)C`, the inhibition in test [2] is 42%; in test [4] it was 0%; in test [5] it was 6%; in test [6], 6%. Further, the “Control Uptake” value in test [3] was found to be 113%.

As to `CCCCCNC(=O)[C@H](Cc1ccc(OCC(=O)O)c(C(=O)O)c1)NC(=O)[C@H](Cc1ccccc1)NC(=O)CCNS(C)(=O)=O`, the inhibition in test [2] is 73%; in test [4], 10%; in test [5] it was 25%; in test [6] it was 15%. For the same molecule, the “Control Uptake” value in test [3] was 81%.

As to `CCCCCNC(=O)[C@H](Cc1ccc(OCC(=O)O)c(C(=O)O)c1)NC(=O)[C@H](Cc1ccccc1)NC(=O)Cc1cccc(O)c1`, the inhibition stood at 86% in test [2], 6% in test [4], 32% in test [5] and 43% in test [6]. The “Control Uptake” value in test [3] is given as 108%.

Take `CCCCCNC(=O)[C@H](Cc1ccc(OCC(=O)O)c(C(=O)O)c1)NC(=O)[C@H](Cc1ccc(O)cc1)NC(=O)OC(C)(C)C`: the inhibition amounted to 81% in test [2], 0% in test [4], 5% in test [5] and 32% in test [6]. Further, in test [3], the “Control Uptake” value is on record as 115%.

On to `CCCCCNC(=O)[C@H](Cc1ccc(OCC(=O)O)c(C(=O)O)c1)NC(=O)[C@H](Cc1ccccc1)NC(=O)CCCc1ccccc1`, for which the inhibition stood at 70% in test [2], 0% in test [4], 17% in test [5] and 19% in test [6]. Moreover, the “Control Uptake” value in test [3] is 73%.

Take `CCCCCNC(=O)[C@H](Cc1ccc(OCC(=O)O)c(C(=O)O)c1)NC(=O)[C@H](CO)NC(=O)OC(C)(C)C`: the inhibition in test [2] is 41%; in test [4] it was 1%; in test [5] it was 4%; in test [6], 11%. Also, the “Control Uptake” value in test [3] was 84%.

For `CCCCCNC(=O)[C@H](Cc1ccc(OCC(=O)O)c(C(=O)O)c1)NC(=O)[C@H](Cc1ccccc1)NC(=O)CCNC(=O)OC(C)(C)C`, the inhibition was 75% in test [2], 0% in test [4], 19% in test [5] and 19% in test [6]. In addition, the “Control Uptake” value in test [3] stood at 88%.

With `CCCCCNC(=O)[C@H](Cc1ccc(OCC(=O)O)c(C(=O)O)c1)NC(=O)[C@H](C)NC(=O)OC(C)(C)C`, the inhibition in test [2] worked out at 43%; in test [4], 4%; in test [5], 5%; in test [6], 8%. In test [3], the “Control Uptake” value was found to be 76%.

As for `CCCCCNC(=O)[C@H](Cc1ccc(OCC(=O)O)c(C(=O)O)c1)NC(=O)[C@H](Cc1ccccc1)NC(=O)CSc1nc[nH]n1`, the inhibition in test [2] was 82%; in test [4] it was 0%; in test [5], 6%; in test [6] it was 36%. For the same molecule, in test [3], the “Control Uptake” value was determined as 80%.

On to `CCCCCNC(=O)[C@H](Cc1ccc(OCC(=O)O)c(C(=O)O)c1)NC(=O)[C@H](Cc1ccccc1)NC(=O)Cc1c[nH]c2ccccc12`, for which the inhibition in test [2] is 88%; in test [4], 0%; in test [5] it was 38%; in test [6], 47%. In test [3], the “Control Uptake” value was 73%.

Turning to `CCCCCNC(=O)[C@H](Cc1ccc(OCC(=O)O)c(C(=O)O)c1)NC(=O)[C@H](CCO)NC(=O)OC(C)(C)C`, the inhibition was determined as 45% in test [2], 0% in test [4], 8% in test [5] and 11% in test [6]. Also, the “Control Uptake” value in test [3] was 74%.

With `CCCCCNC(=O)[C@H](Cc1ccc(OCC(=O)O)c(C(=O)O)c1)NC(=O)[C@H](Cc1ccccc1)NC(=O)C[S+]([O-])c1nc[nH]n1` (some centres not stated), the inhibition worked out at 85% in test [2], 0% in test [4], 17% in test [5] and 40% in test [6]. Moreover, the “Control Uptake” value in test [3] was found to be 92%.

Turning to `CCCCCNC(=O)[C@H](Cc1ccc(OCC(=O)O)c(C(=O)O)c1)NC(=O)[C@H](Cc1ccccc1)NC(=O)OC(C)(C)C`, the “Control Uptake” value in test [3] is 108%. The same molecule gave an inhibition in test [4] of 0%.

Consider `CCCCCNC(=O)[C@H](Cc1ccc(OCC(=O)O)c(C(=O)O)c1)NC(=O)[C@H](Cc1ccccc1)NC(C)=O`, for which the inhibition in test [2] was 77%; in test [4], 0%; in test [5] it was 13%; in test [6], 28%. In test [3], the “Control Uptake” value is 95%.

As to `CCCCCNC(=O)[C@H](Cc1ccc(OCC(=O)O)c(C(=O)O)c1)NC(=O)[C@H](Cc1ccccc1)N1CCCC1=O`, the inhibition in test [2] is 71%; in test [4], 0%; in test [5], 5%; in test [6], 24%. The “Control Uptake” value in test [3] amounted to 95%.

With `CCCCCNC(=O)[C@H](Cc1ccc(OCC(=O)O)c(C(=O)O)c1)NC(=O)[C@H](Cc1ccccc1)NC(=O)Cc1ccc(C)cc1`, the inhibition in test [2] turned out to be 85%; in test [4], 6%; in test [5], 20%; in test [6] it was 39%. In addition, the “Control Uptake” value in test [3] turned out to be 77%.

In the case of `CCCCCNC(=O)[C@H](Cc1ccc(OCC(=O)O)c(C(=O)O)c1)NC(=O)[C@H](Cc1ccccc1)NC(=O)CCCO`, the inhibition in test [2] amounted to 78%; in test [4], 0%; in test [5], 27%; in test [6] it was 23%. Moreover, in test [3], the “Control Uptake” value was determined as 108%.

For the molecule `CCCCCNC(=O)[C@H](Cc1ccc(OCC(=O)O)c(C(=O)O)c1)NC(=O)[C@H](Cc1ccccc1)NC(=O)Cc1ccccc1`, the inhibition in test [2] was 87%; in test [4], 0%; in test [5] it was 18%; in test [6], 45%. The “Control Uptake” value in test [3] is 73%.

As for `CCCCCNC(=O)[C@H](Cc1ccc(OCC(=O)O)c(C(=O)O)c1)NC(=O)[C@H](COCOC)NC(=O)OC(C)(C)C`, the inhibition in test [2] was determined as 51%; in test [4], 2%; in test [6], 16%. Moreover, the “Control Uptake” value in test [3] is recorded as 70%.

In the case of `CCCCCNC(=O)[C@H](Cc1ccc(OCC(=O)O)c(C(=O)O)c1)NC(=O)[C@H](Cc1ccccc1)NC(=O)CCOC`, the inhibition worked out at 83% in test [2], 0% in test [4], 2% in test [5] and 37% in test [6]. The “Control Uptake” value in test [3] worked out at 89%.

As for `CCCCCNC(=O)[C@H](Cc1ccc(OCC(=O)O)c(C(=O)O)c1)NC(=O)[C@H](Cc1ccccc1)NC(=O)CSc1c[nH]nn1`, the inhibition in test [2] is 88%; in test [4], 0%; in test [5], 5%; in test [6], 49%. The “Control Uptake” value in test [3] is reported as 86%.

Turning to `CCCCCNC(=O)[C@H](Cc1ccc(OCC(=O)O)c(C(=O)O)c1)NC(=O)[C@H](Cc1ccccc1)NC(=O)Cc1ccc(O)cc1`, the inhibition amounted to 88% in test [2], 7% in test [4], 34% in test [5] and 46% in test [6]. For the same molecule, the “Control Uptake” value in test [3] is listed as 96%.
